Results taken from ChEMBL document CHEMBL4402598, “Design and Synthesis of Bitopic 2-Phenylcyclopropylmethylamine (PCPMA) Derivatives as Selective Dopamine D3 Receptor Ligands” (J Med Chem, 2020).

Columns and labels:
[1] = molecular target: D(1A) dopamine receptor (Homo sapiens, UniProt P21728); assay: Displacement of [3H]-SCH23390 from recombinant human D1 receptor transiently expressed in HEKT cell membranes measured after 90 mins by microbeta scintillation counting method
[2] = molecular target: D(2) dopamine receptor (Homo sapiens, UniProt P14416); assay: Displacement of [3H]-N-methylspiperone from recombinant human D2 receptor stably expressed in fibroblast cell membranes measured after 90 mins by microbeta scintillation counting method
[3] = molecular target: D(3) dopamine receptor (Homo sapiens, UniProt P35462); assay: Displacement of [3H]-N-methylspiperone from recombinant human D3 receptor (unknown origin) measured after 90 mins by microbeta scintillation counting method
[4] = molecular target: T1, D(4) dopamine receptor (Homo sapiens, UniProt P21917); assay: Displacement of [3H]-N-methylspiperone from recombinant human D4 receptor stably expressed in HEK cell membranes measured after 90 mins by microbeta scintillation counting method
T1 sequence (P21917 whole entry): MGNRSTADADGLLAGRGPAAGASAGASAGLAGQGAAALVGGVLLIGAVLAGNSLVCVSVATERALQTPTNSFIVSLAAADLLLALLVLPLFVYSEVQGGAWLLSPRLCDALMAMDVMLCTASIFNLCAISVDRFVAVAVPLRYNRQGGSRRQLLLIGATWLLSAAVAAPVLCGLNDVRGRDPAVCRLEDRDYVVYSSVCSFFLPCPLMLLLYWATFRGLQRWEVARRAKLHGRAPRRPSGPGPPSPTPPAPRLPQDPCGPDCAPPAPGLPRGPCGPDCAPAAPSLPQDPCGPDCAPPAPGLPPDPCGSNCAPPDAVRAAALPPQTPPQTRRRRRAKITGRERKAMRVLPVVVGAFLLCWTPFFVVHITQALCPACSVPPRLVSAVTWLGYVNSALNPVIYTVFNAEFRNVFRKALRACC

[5] = molecular target: D(1B) dopamine receptor (Homo sapiens, UniProt P21918); assay: Displacement of [3H]-SCH23390 from recombinant human D5 receptor transiently expressed in HEKT cell membranes measured after 90 mins by microbeta scintillation counting method
[6] = molecular target: T2, 5-hydroxytryptamine receptor 2C (Homo sapiens, UniProt P28335); assay: Displacement of [3H]-Mesulergine from recombinant human 5HT2C receptor expressed in HEKT cell membranes measured after 90 mins by microbeta scintillation counting method
T2 sequence (P28335 whole entry): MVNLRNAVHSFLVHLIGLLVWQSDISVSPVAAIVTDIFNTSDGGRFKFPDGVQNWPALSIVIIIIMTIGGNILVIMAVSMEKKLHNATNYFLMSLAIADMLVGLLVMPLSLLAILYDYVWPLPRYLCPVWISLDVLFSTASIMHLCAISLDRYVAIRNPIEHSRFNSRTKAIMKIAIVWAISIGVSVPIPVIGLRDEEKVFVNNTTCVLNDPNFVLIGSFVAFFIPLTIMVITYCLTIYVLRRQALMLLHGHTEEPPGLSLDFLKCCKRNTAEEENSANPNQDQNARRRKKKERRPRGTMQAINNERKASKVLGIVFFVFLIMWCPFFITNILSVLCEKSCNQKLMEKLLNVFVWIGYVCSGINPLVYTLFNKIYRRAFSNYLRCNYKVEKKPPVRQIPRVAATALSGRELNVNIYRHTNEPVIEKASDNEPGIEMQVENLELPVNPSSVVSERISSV

[7] = Cmax in ICR mouse at 10 mg/kg, po by LC-MS/MS analysis; type: ADME, organism-based; set-up: dose 10 mg/kg, route oral; conditions: in vivo
Method in brief: (§1)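 Male ICR mice (6-8 weeks, ~25 g) dosed with compound dissolved in saline, 5 mg/kg iv or 10 mg/kg po, nine animals per group. Samples stored at -80 °C; drug quantified by LC-MS/MS.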

[8] = molecular target: T2, 5-hydroxytryptamine receptor 2C; assay: Antagonist activity at human 5HT2C receptor stably expressed in HEK293 cells co-expressing Gq assessed as inhibition of 5-HT-induced calcium mobilization preincubated for 15 mins followed by 5-HT addition and measured at 1 sec interval for 60 secs by Fluo-4 calcium dye based FLIPR assay; type: functional, cell-based
Method in brief: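 5-HT2C stably transfected HEK293 cells, loaded with Fluo-4 Direct (HBSS, 20 mM HEPES pH 7.4, 2.5 mM probenecid; 50 min 37 °C, 10 min room temperature). Test compound added, then 5-HT (final 1 nM) 15 min later.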

[9] = molecular target: 5-hydroxytryptamine receptor 2A (Homo sapiens, UniProt P28223); assay: Agonist activity at 5HT2A receptor (unknown origin) expressed in HEK293 cells co-expressing Gq assessed as induction of calcium mobilization measured at 1 sec interval for 60 secs by Fluo-4 calcium dye based FLIPR assay; type: cell-based; conditions: hek293, 1 min
[10] = molecular target: 5-hydroxytryptamine receptor 2B (Homo sapiens, UniProt P41595); assay: Agonist activity at 5HT2B receptor (unknown origin) expressed in HEK293 cells co-expressing Gq assessed as induction of calcium mobilization measured at 1 sec interval for 60 secs by Fluo-4 calcium dye based FLIPR assay; type: cell-based; conditions: hek293, 1 min
[11] = Half life in ICR mouse at 5 mg/kg, iv by LC-MS/MS analysis; type: ADME, organism-based; conditions: in vivo; method in brief: as §1
[12] = AUC (0 to t) in ICR mouse at 5 mg/kg, iv by LC-MS/MS analysis; type: ADME, organism-based; conditions: in vivo; method in brief: as §1
[13] = Clearance in ICR mouse at 5 mg/kg, iv by LC-MS/MS analysis; type: ADME, organism-based; conditions: in vivo; method in brief: as §1
[14] = MRT in ICR mouse at 5 mg/kg, iv by LC-MS/MS analysis; type: ADME, organism-based; conditions: in vivo; method in brief: as §1
[15] = Volume of distribution at steady state in ICR mouse at 5 mg/kg, iv by LC-MS/MS analysis; type: ADME, organism-based; conditions: in vivo, read-out: Vdss; method in brief: as §1
[16] = Drug level in ICR mouse brain at 5 mg/kg, iv measured after 0.5 hrs by LC-MS/MS analysis; type: ADME, organism-based
Method in brief: (§2)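 Male ICR mice (6-8 weeks, ~25 g) received compound in saline, 5 mg/kg iv or 10 mg/kg po. Brains collected at 0.5 and 2.0 h, saline-washed, weighed, homogenized in cold 50% methanol (1 g:3 mL). Plasma prepared from orbital blood. Samples held at -80 °C; LC-MS/MS quantitation. Brain/plasma ratio calculated from the two concentrations.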

[17] = Drug level in ICR mouse plasma at 5 mg/kg, iv measured after 0.5 hrs by LC-MS/MS analysis; type: ADME, organism-based; method in brief: as §2
[18] = Ratio of drug level in ICR mouse brain to plasma at 5 mg/kg, iv measured after 0.5 hrs by LC-MS/MS analysis; type: ADME, organism-based; conditions: read-out: BPR; method in brief: as §2
[19] = Drug level in ICR mouse brain at 5 mg/kg, iv measured after 2 hrs by LC-MS/MS analysis; type: ADME, organism-based; method in brief: as §2
[20] = Drug level in ICR mouse plasma at 5 mg/kg, iv measured after 2 hrs by LC-MS/MS analysis; type: ADME, organism-based; method in brief: as §2
[21] = Ratio of drug level in ICR mouse brain to plasma at 5 mg/kg, iv measured after 2 hrs by LC-MS/MS analysis; type: ADME, organism-based; conditions: read-out: BPR; method in brief: as §2
[22] = Tmax in ICR mouse at 10 mg/kg, po by LC-MS/MS analysis; type: ADME, organism-based; conditions: in vivo; method in brief: as §1
[23] = Half life in ICR mouse at 10 mg/kg, po by LC-MS/MS analysis; type: ADME, organism-based; conditions: in vivo; method in brief: as §1
[24] = AUC (0 to t) in ICR mouse at 10 mg/kg, po by LC-MS/MS analysis; type: ADME, organism-based; conditions: in vivo; method in brief: as §1
[25] = MRT in ICR mouse at 10 mg/kg, po by LC-MS/MS analysis; type: ADME, organism-based; conditions: in vivo; method in brief: as §1
[26] = Oral bioavailability in ICR mouse at 10 mg/kg by LC-MS/MS analysis; type: ADME, organism-based; conditions: in vivo; method in brief: as §1
[27] = Drug level in ICR mouse brain at 10 mg/kg, po measured after 0.5 hrs by LC-MS/MS analysis; type: ADME, organism-based; method in brief: as §2
[28] = Drug level in ICR mouse plasma at 10 mg/kg, po measured after 0.5 hrs by LC-MS/MS analysis; type: ADME, organism-based; method in brief: as §2
[29] = Ratio of drug level in ICR mouse brain to plasma at 10 mg/kg, po measured after 0.5 hrs by LC-MS/MS analysis; type: ADME, organism-based; conditions: read-out: BPR; method in brief: as §2
[30] = Drug level in ICR mouse brain at 10 mg/kg, po measured after 2 hrs by LC-MS/MS analysis; type: ADME, organism-based; method in brief: as §2
[31] = Drug level in ICR mouse plasma at 10 mg/kg, po measured after 2 hrs by LC-MS/MS analysis; type: ADME, organism-based; method in brief: as §2
[32] = Ratio of drug level in ICR mouse brain to plasma at 10 mg/kg, po measured after 2 hrs by LC-MS/MS analysis; type: ADME, organism-based; conditions: read-out: BPR; method in brief: as §2

Sequence of D(1A) dopamine receptor (P21728 whole entry): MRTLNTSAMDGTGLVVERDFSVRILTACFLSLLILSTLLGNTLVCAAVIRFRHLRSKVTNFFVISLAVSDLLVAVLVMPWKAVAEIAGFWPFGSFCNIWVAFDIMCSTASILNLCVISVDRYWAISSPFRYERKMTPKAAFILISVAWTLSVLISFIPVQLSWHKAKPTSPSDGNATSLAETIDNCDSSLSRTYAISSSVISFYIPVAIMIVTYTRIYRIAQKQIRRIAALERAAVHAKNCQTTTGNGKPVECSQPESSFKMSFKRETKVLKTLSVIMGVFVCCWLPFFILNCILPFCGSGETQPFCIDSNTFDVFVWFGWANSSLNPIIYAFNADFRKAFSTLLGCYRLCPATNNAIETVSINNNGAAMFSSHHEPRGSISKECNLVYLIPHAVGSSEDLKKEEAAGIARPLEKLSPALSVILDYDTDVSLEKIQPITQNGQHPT
Sequence of D(2) dopamine receptor (P14416 whole entry): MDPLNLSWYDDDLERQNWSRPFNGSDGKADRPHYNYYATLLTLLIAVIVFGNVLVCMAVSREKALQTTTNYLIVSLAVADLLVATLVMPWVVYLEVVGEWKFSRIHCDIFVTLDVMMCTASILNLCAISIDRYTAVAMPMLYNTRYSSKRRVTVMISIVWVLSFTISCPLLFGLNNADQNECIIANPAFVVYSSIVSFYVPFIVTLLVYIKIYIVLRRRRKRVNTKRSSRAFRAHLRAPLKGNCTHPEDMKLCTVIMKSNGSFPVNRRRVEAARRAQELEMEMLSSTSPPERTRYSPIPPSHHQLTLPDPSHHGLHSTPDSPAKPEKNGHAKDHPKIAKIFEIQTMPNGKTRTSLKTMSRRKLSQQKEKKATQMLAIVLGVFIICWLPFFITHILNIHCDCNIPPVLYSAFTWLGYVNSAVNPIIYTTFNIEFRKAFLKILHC
Sequence of D(1B) dopamine receptor (P21918 whole entry): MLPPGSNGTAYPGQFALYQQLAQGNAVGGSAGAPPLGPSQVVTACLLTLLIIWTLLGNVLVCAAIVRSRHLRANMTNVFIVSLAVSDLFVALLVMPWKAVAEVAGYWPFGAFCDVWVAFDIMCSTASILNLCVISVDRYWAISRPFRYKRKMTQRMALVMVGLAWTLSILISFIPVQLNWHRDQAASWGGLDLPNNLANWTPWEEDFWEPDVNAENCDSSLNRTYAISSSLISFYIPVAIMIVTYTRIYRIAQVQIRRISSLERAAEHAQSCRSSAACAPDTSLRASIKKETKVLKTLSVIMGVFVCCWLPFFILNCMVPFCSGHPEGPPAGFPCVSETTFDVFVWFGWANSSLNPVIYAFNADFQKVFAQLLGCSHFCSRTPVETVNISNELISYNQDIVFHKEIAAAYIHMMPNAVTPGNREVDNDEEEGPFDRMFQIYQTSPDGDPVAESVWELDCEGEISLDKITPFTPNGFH
Sequence of D(3) dopamine receptor (P35462 whole entry): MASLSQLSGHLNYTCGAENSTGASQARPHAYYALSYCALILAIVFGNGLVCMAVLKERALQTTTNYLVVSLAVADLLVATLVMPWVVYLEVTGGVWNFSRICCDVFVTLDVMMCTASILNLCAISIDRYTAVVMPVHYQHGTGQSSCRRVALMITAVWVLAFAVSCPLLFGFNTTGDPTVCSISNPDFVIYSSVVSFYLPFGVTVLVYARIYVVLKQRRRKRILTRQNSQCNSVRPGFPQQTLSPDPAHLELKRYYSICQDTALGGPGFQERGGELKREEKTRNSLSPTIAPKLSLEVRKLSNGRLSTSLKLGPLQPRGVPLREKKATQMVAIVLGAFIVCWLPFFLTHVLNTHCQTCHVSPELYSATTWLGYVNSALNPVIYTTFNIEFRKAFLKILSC
Sequence of 5-hydroxytryptamine receptor 2A (P28223 whole entry): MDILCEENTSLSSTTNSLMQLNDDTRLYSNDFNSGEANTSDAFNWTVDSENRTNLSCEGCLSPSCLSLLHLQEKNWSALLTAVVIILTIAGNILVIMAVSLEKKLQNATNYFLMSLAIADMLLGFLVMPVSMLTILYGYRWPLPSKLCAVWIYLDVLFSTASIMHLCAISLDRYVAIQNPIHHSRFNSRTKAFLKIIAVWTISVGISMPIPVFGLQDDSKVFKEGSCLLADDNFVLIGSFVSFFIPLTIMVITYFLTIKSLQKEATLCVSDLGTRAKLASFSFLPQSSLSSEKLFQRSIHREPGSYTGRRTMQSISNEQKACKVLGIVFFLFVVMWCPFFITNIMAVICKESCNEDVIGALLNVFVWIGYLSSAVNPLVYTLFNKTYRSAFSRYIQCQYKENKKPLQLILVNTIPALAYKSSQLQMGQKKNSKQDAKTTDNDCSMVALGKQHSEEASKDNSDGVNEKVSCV
Sequence of 5-hydroxytryptamine receptor 2B (P41595 whole entry): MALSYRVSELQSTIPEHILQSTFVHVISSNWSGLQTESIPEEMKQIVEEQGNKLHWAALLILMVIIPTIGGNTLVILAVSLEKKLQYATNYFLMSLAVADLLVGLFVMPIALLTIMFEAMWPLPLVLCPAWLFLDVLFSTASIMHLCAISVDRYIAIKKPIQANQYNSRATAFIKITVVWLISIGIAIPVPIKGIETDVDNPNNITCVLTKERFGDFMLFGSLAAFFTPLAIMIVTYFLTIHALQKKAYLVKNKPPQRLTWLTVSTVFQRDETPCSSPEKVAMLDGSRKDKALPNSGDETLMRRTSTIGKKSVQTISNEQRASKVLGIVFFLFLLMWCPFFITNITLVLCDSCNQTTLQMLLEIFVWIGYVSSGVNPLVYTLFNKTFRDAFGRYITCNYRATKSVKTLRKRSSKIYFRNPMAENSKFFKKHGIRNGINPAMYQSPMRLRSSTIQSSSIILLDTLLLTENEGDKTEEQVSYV

COc1ccc(Cl)cc1C1CC1CN(CCCSc1nnc(-c2ccccc2)n1C)CC1CC1 (stereo not drawn)
Ki [1]: 636 nM
Ki [2]: 216 nM
Ki [3]: 23.7 nM
Ki [4]: 163 nM
Ki [5]: > 5000 nM
Ki [6]: 274 nM

CCCN(CCCCNC(=O)c1cc2ccccc2[nH]1)CC1CC1c1cc(F)ccc1OC (stereo not drawn)
Ki [1]: 871 nM
Ki [2]: 507 nM
Ki [3]: 11.2 nM
Ki [4]: 376 nM
Ki [5]: 789 nM
Ki [6]: 68 nM

CCCN(CCCCNC(=O)c1ccc(-c2ccccn2)cc1)C[C@@H]1C[C@H]1c1cccc(Cl)c1Cl.Cl
Cmax [7]: 118 ng/mL
Ki [1]: 1350 nM
Ki [4]: 676 nM
Ki [5]: > 5000 nM
Ki [6]: 417 nM
IC50 [8]: 10100 nM
Activity [9]: Active
Activity [10]: Not Active
half-life [11]: 34.6 min
AUC(0-t) [12]: 976 ng·h/mL
clearance [13]: 84.8 mL/min/kg
MRT [14]: 48.5 min
Vd [15]: 4.11 L/kg
concentration at 0.5 h [16]: 980 ng/mL
concentration at 0.5 h [17]: 511 ng/mL
Kp at 0.5 h [18]: 1.92
concentration at 2 h [19]: 227 ng/mL
concentration at 2 h [20]: 118 ng/mL
Kp at 2 h [21]: 1.93
Tmax [22]: 30 min
half-life [23]: 127 min
AUC(0-t) [24]: 254 ng·h/mL
MRT [25]: 166 min
bioavailability [26]: 13%
concentration at 0.5 h [27]: 26.7 ng/mL
concentration at 0.5 h [28]: 118 ng/mL
Kp at 0.5 h [29]: 0.23
concentration at 2 h [30]: 9.1 ng/mL
concentration at 2 h [31]: 44.1 ng/mL
Kp at 2 h [32]: 0.207

CCCN(CCCCNC(=O)c1ccc(-c2ccccn2)cc1)CC1CC1c1cccc(Cl)c1 (stereo not drawn)
Ki [1]: 832 nM
Ki [2]: > 5000 nM
Ki [3]: 26.5 nM
Ki [4]: 2330 nM
Ki [5]: 5580 nM
Ki [6]: 898 nM
